Assay [1] relates to Pichia kudriavzevii. Description: Antifungal activity against Candida krusei after 48 hrs by broth microdilution assay. It counts as functional. The method in brief: (§1)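 Yeasts kept on Sabouraud agar by serial passage. A single colony was suspended in saline, washed twice, counted by hemocytometer and added at 5 × 10⁴ CFU in RPMI 1640/MOPS pH 7.0 to serial compound dilutions. Compounds were stocked in 20% ethanol. Incubation was at 37 °C. MIC is the lowest concentration giving complete growth inhibition, read visually.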
In general terms: Dilution methods test growth across graded concentrations, often in twofold steps.

For assay [2], the system named is Candida albicans. Description: Antifungal activity against Candida albicans CA-6 infected in CD1 mouse assessed as reduction of fungal burden in kidneys treated with 0.3 ml serum of 10 mg/kg, ip dosed mouse collected after 1 hr determined 7 days post-infection. It counts as functional, organism-based. Set-up: dose 10 mg/kg. The settings on record: Kidney. The method in brief: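 Donor mice received 10 mg/kg i.p. or vehicle (0.2 ml 2% EtOH in saline); serum was collected 1 h later. Recipient CD1 mice received 0.3 ml serum i.p. 1 h before i.v. challenge with 7 × 10⁵ CA-6 per mouse. Kidney CFU were counted on Sabouraud agar 7 days after challenge.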

Assay [3] deals with Nakaseomyces glabratus. In words: Antifungal activity against Candida glabrata after 24 hrs by broth microdilution assay. It counts as functional. Summed up:
as §1

Assay [4] concerns Candida albicans. Description: Antifungal activity against Candida albicans PCA-2 after 48 hrs by broth microdilution assay. It counts as functional. As to conditions: PCA-2, 48 h. Summed up: as §1
For assay [5], the system named is Pichia kudriavzevii. In words: Antifungal activity against Candida krusei after 24 hrs by broth microdilution assay. Format: functional. The method in brief:
as §1

Assay [6] deals with Candida albicans. In words: Antifungal activity against Candida albicans CA-6 after 48 hrs by broth microdilution assay. It counts as functional. The settings on record: CA-6, 48 h. Summed up: as §1
Assay [7] has as its system Nakaseomyces glabratus. Description: Antifungal activity against Candida glabrata after 48 hrs by broth microdilution assay. It counts as functional. The method in brief: as §1
Assay [8] has as its system Candida albicans. Description: Antifungal activity against Candida albicans PCA-2 after 24 hrs by broth microdilution assay. Format: functional. As to conditions: PCA-2, 24 h. Summed up: as §1
Assay [9] relates to Candida albicans. In words: Antifungal activity against Candida albicans CA-6 infected in CD1 mouse assessed as reduction of fungal burden in kidneys at 10 mg/kg, ip pretreated 2 hrs before fungus-challenge and once daily for 6 days measured 7 days post-infection. The settings on record: Kidney. More on the design: dose 10 mg/kg. It counts as functional, organism-based. Summed up:
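Female outbred CD1 mice, 8–10 weeks old, were infected i.v. on day 0 with 2.5 × 10⁵ CA-6 blastospores. Dosing was 10 mg/kg i.p. 2 h before challenge, then daily for 6 days; vehicle was 0.2 ml 2% EtOH in saline i.p. At day 7, kidney homogenates were serially diluted and plated on Sabouraud agar for CFU. Three experiments, 4 mice/group.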

In assay [10] the test system is Candida albicans. In words: Antifungal activity against Candida albicans CA-6 infected in CD1 mouse assessed as survival from fungus-induced mortality at 10 mg/kg, ip pretreated 2 hrs before fungus-challenge and once daily for 6 days. It counts as functional. The method in brief: (§2)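 Female outbred CD1 mice, 8–10 weeks old, infected i.v. on day 0 with C. albicans CA-6 blastospores (7 × 10⁵/mouse). Given 10 mg/kg i.p. 2 h before infection, then once daily for 6 consecutive days. Vehicle was 0.2 ml 2% EtOH in saline i.p. Survival monitored over a 30-day observation period. Three repeat experiments, 4 animals/group.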

Assay [11] relates to Candida albicans. Description: Antifungal activity against Candida albicans CA-6 infected in CD1 mouse assessed as reduction fungal cell number in kidney at 10 mg/kg, ip pretreated 2 hrs before fungus-challenge and once daily for 6 days measured 7 days post-infection by periodic acid-Schiff staining. Set-up: dose 10 mg/kg. Format: functional, organism-based. Summed up: (§3)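 CD1 mice were challenged i.v. with 7 × 10⁵ CA-6 per mouse. Dosing was 10 mg/kg 2 h before challenge, then once daily for 6 days. Kidneys were excised 7 days post-infection, formalin-fixed and paraffin-embedded. Sections were stained with periodic acid-Schiff and assessed histologically for fungal cells and inflammatory foci.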

Assay [12] has as its system Cryptococcus neoformans. In words: Antifungal activity against Cryptococcus neoformans CAP67 after 48 hrs by broth microdilution assay. Format: functional. As to conditions: CAP67, 48 h.
Assay [13] relates to Candida parapsilosis. Description: Antifungal activity against Candida parapsilosis after 24 hrs by broth microdilution assay. The settings on record: Lodderomyces parapsilosis. It counts as functional. The method in brief:
as §1

The subject of assay [14] is Candida albicans. In words: Antifungal activity against Candida albicans CA-6 infected in CD1 mouse assessed as reduction of inflammatory foci in kidney at 10 mg/kg, ip pretreated 2 hrs before fungus-challenge and once daily for 6 days measured 7 days post-infection by periodic acid-Schiff staining. Format: functional, organism-based. More on the design: dose 10 mg/kg. The method in brief:
as §3

The test system of assay [15] is Candida parapsilosis. Description: Antifungal activity against Candida parapsilosis after 48 hrs by broth microdilution assay. As to conditions: Lodderomyces parapsilosis. Format: functional. The method in brief:
as §1

Assay [16] has as its system Candida albicans. In words: Antifungal activity against Candida albicans CA-6 after 24 hrs by broth microdilution assay. The settings on record: CA-6, 24 h. It counts as functional. The method in brief:
as §1

In assay [17] the test system is Cryptococcus neoformans. Description: Antifungal activity against Cryptococcus neoformans 6995 after 48 hrs by broth microdilution assay. As to conditions: Cryptococcus neoformans, 6995, 48 h. Format: functional.
For assay [18], the system named is Candida albicans. In words: Antifungal activity against Candida albicans CA-6 infected in CD1 mouse assessed as survival days in 30 days observation period at 10 mg/kg, ip pretreated 2 hrs before fungus-challenge and once daily for 6 days. It counts as functional. As to conditions: route intraperitoneal. Summed up: as §2

Converted amounts (≈) assume the structure as drawn. The source made the active and inactive calls. Some results are limits rather than exact numbers.

Consider six compounds from ChEMBL document CHEMBL1158430, “Bulky 1,4-benzoxazine derivatives with antifungal activity” (2009).

Usually MIC stands for the smallest concentration in the dilution series that meets the test's criterion for growth inhibition. A lower MIC goes with a more susceptible organism. For the compound `CCCCC1Oc2ccc(OC[C@@H]3CO[C@](Cn4ccnc4)(c4ccc(Cl)cc4Cl)O3)cc2N(C)C1=O` (relative stereo), the MIC was 7.8 µg/mL (≈ 14.3 µM) in the assay with Pichia kudriavzevii [1]; 62.5 µg/mL (≈ 114 µM) against Nakaseomyces glabratus [3]; above 500 µg/mL with Candida albicans [4]; 3.9 µg/mL (≈ 7.14 µM) in the assay on Pichia kudriavzevii [5]; 0.49 µg/mL (≈ 0.897 µM) with Candida albicans [6]; above 500 µg/mL in the assay with Nakaseomyces glabratus [7]. The MIC was above 500 µg/mL against Candida albicans [8]; 3.9 µg/mL (≈ 7.14 µM) with Cryptococcus neoformans [12]; 125 µg/mL (≈ 229 µM) with Candida parapsilosis [13]; 500 µg/mL (≈ 915 µM) with Candida parapsilosis [15]; 0.49 µg/mL (≈ 0.897 µM) against Candida albicans [16]; 7.8 µg/mL (≈ 14.3 µM) with Cryptococcus neoformans [17]. Further, the outcome with Candida albicans [2], in the assay with Candida albicans [9], in the assay with Candida albicans [11] and in the assay on Candida albicans [14] was Active. In the assay on Candida albicans [10] (route intraperitoneal), the Activity was determined as 50%.
`CN1C(=O)COc2ccc(OC[C@@H]3CO[C@](Cn4ccnc4)(c4ccc(Cl)cc4Cl)O3)cc21` (relative stereo): the MIC against Pichia kudriavzevii [1] was above 500 µg/mL; against Nakaseomyces glabratus [3], 15.6 µg/mL (≈ 31.8 µM); against Candida albicans [4], above 500 µg/mL; against Pichia kudriavzevii [5], 15.6 µg/mL (≈ 31.8 µM); against Candida albicans [6], 0.49 µg/mL (≈ 0.999 µM); against Nakaseomyces glabratus [7], 250 µg/mL (≈ 510 µM). Besides, the MIC with Candida albicans [8] was above 500 µg/mL; against Cryptococcus neoformans [12], 0.03 µg/mL (≈ 0.0612 µM); in the assay with Candida parapsilosis [13] it was above 500 µg/mL; with Candida parapsilosis [15], above 500 µg/mL; against Candida albicans [16] it was 0.49 µg/mL (≈ 0.999 µM); in the assay on Cryptococcus neoformans [17], 1.95 µg/mL (≈ 3.98 µM). Besides, the outcome with Candida albicans [10] was inactive.
Turning to `CN1C(=O)COc2ccc(OC[C@H]3CO[C@](Cn4ccnc4)(c4ccc(Cl)cc4Cl)O3)cc21` (relative stereo), the MIC against Pichia kudriavzevii [1] was above 500 µg/mL; against Nakaseomyces glabratus [3] it was 7.8 µg/mL (≈ 15.9 µM); in the assay on Candida albicans [4], above 500 µg/mL; with Pichia kudriavzevii [5] it was 15.6 µg/mL (≈ 31.8 µM); against Candida albicans [6] it was 0.49 µg/mL (≈ 0.999 µM); in the assay with Nakaseomyces glabratus [7], above 500 µg/mL. Further, the MIC in the assay on Candida albicans [8] is above 500 µg/mL; in the assay with Cryptococcus neoformans [12], 0.0019 µg/mL (≈ 0.00387 µM); with Candida parapsilosis [13], 250 µg/mL (≈ 510 µM); against Candida parapsilosis [15] it was above 500 µg/mL; against Candida albicans [16], 0.49 µg/mL (≈ 0.999 µM); against Cryptococcus neoformans [17], 0.24 µg/mL (≈ 0.489 µM). The result in the assay with Candida albicans [10] was inactive.
As to `CCCCC1Oc2ccc(OC[C@H]3CO[C@](Cn4ccnc4)(c4ccc(Cl)cc4Cl)O3)cc2N(C)C1=O` (relative stereo), the MIC against Pichia kudriavzevii [1] was 3.9 µg/mL (≈ 7.14 µM); against Nakaseomyces glabratus [3], 31.2 µg/mL (≈ 57.2 µM); in the assay on Candida albicans [4], 125 µg/mL (≈ 229 µM); in the assay with Pichia kudriavzevii [5], 3.9 µg/mL (≈ 7.14 µM); in the assay with Candida albicans [6], 0.49 µg/mL (≈ 0.897 µM); in the assay on Nakaseomyces glabratus [7], 125 µg/mL (≈ 229 µM). Besides, the MIC against Candida albicans [8] came to 125 µg/mL (≈ 229 µM); with Cryptococcus neoformans [12], 1.95 µg/mL (≈ 3.57 µM); in the assay with Candida parapsilosis [13], 31.2 µg/mL (≈ 57.2 µM); against Candida parapsilosis [15], 31.2 µg/mL (≈ 57.2 µM); against Candida albicans [16] it was 0.49 µg/mL (≈ 0.897 µM); in the assay on Cryptococcus neoformans [17], 7.8 µg/mL (≈ 14.3 µM). The result in the assay with Candida albicans [2], in the assay on Candida albicans [9], in the assay with Candida albicans [11] and in the assay on Candida albicans [14] was Active. Also, the Activity with Candida albicans [18] came to 23 days.
In the case of `OC(Cn1cncn1)(Cn1cncn1)c1ccc(F)cc1F` [FLUCONAZOLE], the MIC with Pichia kudriavzevii [1] was above 500 µg/mL; with Nakaseomyces glabratus [3] it was 125 µg/mL (≈ 408 µM); against Candida albicans [4], above 500 µg/mL; in the assay with Pichia kudriavzevii [5], 250 µg/mL (≈ 816 µM); against Candida albicans [6], below 0.0076 µg/mL; with Nakaseomyces glabratus [7], 250 µg/mL (≈ 816 µM). In addition, the minimal inhibitory concentration (MIC) in the assay with Candida albicans [8] was above 500 µg/mL; against Cryptococcus neoformans [12], 0.49 µg/mL (≈ 1.6 µM); against Candida parapsilosis [13], 7.8 µg/mL (≈ 25.5 µM); with Candida parapsilosis [15], 15.6 µg/mL (≈ 50.9 µM); in the assay with Candida albicans [16], below 0.0076 µg/mL; in the assay with Cryptococcus neoformans [17], 3.9 µg/mL (≈ 12.7 µM). For the same compound, the outcome in the assay on Candida albicans [2], in the assay on Candida albicans [9], with Candida albicans [11] and with Candida albicans [14] was Active. The Activity with Candida albicans [10] (route intraperitoneal) came out at 75%.
Take `CC(=O)N1CCN(c2ccc(OCC3COC(Cn4ccnc4)(c4ccc(Cl)cc4Cl)O3)cc2)CC1` (centres undefined) [KETOCONAZOLE]: the MIC is 0.97 µg/mL (≈ 1.83 µM) against Pichia kudriavzevii [1]; 0.12 µg/mL (≈ 0.226 µM) against Nakaseomyces glabratus [3]; 15.6 µg/mL (≈ 29.4 µM) against Candida albicans [4]; 0.49 µg/mL (≈ 0.922 µM) with Pichia kudriavzevii [5]; below 0.0076 µg/mL in the assay with Candida albicans [6]; 1.95 µg/mL (≈ 3.67 µM) with Nakaseomyces glabratus [7]. Further, the MIC in the assay on Candida albicans [8] is 15.6 µg/mL (≈ 29.4 µM); in the assay with Cryptococcus neoformans [12], 0.00012 µg/mL (≈ 0.000226 µM); in the assay on Candida parapsilosis [13] it was below 6e-05 µg/mL; against Candida parapsilosis [15], 0.00095 µg/mL (≈ 0.00179 µM); against Candida albicans [16], below 0.0076 µg/mL; against Cryptococcus neoformans [17] it was 0.00095 µg/mL (≈ 0.00179 µM).
